# Measured values as given in ChEMBL document CHEMBL1932971, “Synthesis of uriedo and thiouriedo derivatives of peptide conjugated heterocycles - A new class of promising antimicrobials” (2012).
# Numbered stars: 1 amine (or outer) side, 2 acyl side, 3 side chain; on linkers, the order of the positions; unused ones are H or OH. Peptide text beside a SMILES is read from it. * marks the point of attachment. Piperazinyl(4-(2,3-Cl2Ph)) = Clc1cccc(N2CCN(*)CC2)c1Cl; Thiocarbamoyl(N-4-ClPh) = S=C(Nc1ccc(Cl)cc1)*; Thiocarbamoyl(N-2-FPh) = Fc1ccccc1NC(=S)*; NH(4-Cl-phenyl) = Clc1ccc(N*)cc1; X1 = Fc1ccc2c(C3CCN(*)CC3)noc2c1; NH(2-F-phenyl) = Fc1ccccc1N*; CO = O=C([*:1])[*:2]
# Columns and labels:
# Type in all cases: functional
# Escherichia coli [1] = experiment: Antibacterial activity against Escherichia coli at 30 ug/ml after 24 hrs by agar well diffusion method; conditions: read-out: DIZ
# Outline: (§1)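 Agar well diffusion. Inocula were grown in nutrient broth at 37 °C for 24 h, then subcultured in nutrient broth at room temperature. Compounds were made as a 1 mg/mL DMSO stock and diluted to 30 µg/mL final. Nutrient agar plates were spread-inoculated and 6 mm wells each got 0.1 mL. Controls were amoxicillin (reference) and DMSO (negative). Incubation was 24 h at 37 °C. Inhibition zone was measured in mm as the mean of three determinations.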
# Xanthomonas oryzae [2] = experiment: Antibacterial activity against Xanthomonas oryzae at 30 ug/ml after 24 hrs by agar well diffusion method; conditions: read-out: DIZ
# Klebsiella pneumoniae [3] = experiment: Antibacterial activity against Klebsiella pneumoniae at 30 ug/ml after 24 hrs by agar well diffusion method; conditions: read-out: DIZ; outline: as §1
# Staphylococcus aureus [4] = experiment: Antibacterial activity against coagulase-positive Staphylococcus aureus at 30 ug/ml after 24 hrs by agar well diffusion method; conditions: read-out: DIZ; outline: as §1
# Escherichia coli [5] = experiment: Antibacterial activity against Escherichia coli after 24 hrs by microdilution method
# Xanthomonas oryzae [6] = experiment: Antibacterial activity against Xanthomonas oryzae after 24 hrs by microdilution method
# Klebsiella pneumoniae [7] = experiment: Antibacterial activity against Klebsiella pneumoniae after 24 hrs by microdilution method
# Staphylococcus aureus [8] = experiment: Antibacterial activity against coagulase-positive Staphylococcus aureus after 24 hrs by microdilution method
# Aspergillus niger [9] = experiment: Antifungal activity against Aspergillus niger at 30 ug/ml after 72 hrs by agar well diffusion method; conditions: read-out: DIZ
# Outline: (§2)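 Fungal well diffusion. Inocula were subcultured in nutrient broth for one day, then spread on solidified medium. Compounds were made as a 1 mg/mL DMSO stock and diluted to 30 µg/mL final. Each 6 mm well got 0.1 mL. Controls were bavistin (reference) and DMSO (negative). Plates stood for 3 days at room temperature. Inhibition zone was measured in mm as the mean of three determinations.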
# Aspergillus flavus [10] = experiment: Antifungal activity against Aspergillus flavus at 30 ug/ml after 72 hrs by agar well diffusion method; conditions: read-out: DIZ; outline: as §2
# Fusarium oxysporum [11] = experiment: Antifungal activity against Fusarium oxysporum at 30 ug/ml after 72 hrs by agar well diffusion method; conditions: read-out: DIZ; outline: as §2
# Aspergillus niger [12] = experiment: Antifungal activity against Aspergillus niger after 72 hrs by microdilution method
# Aspergillus flavus [13] = experiment: Antifungal activity against Aspergillus flavus after 72 hrs by microdilution method
# Fusarium oxysporum [14] = experiment: Antifungal activity against Fusarium oxysporum after 72 hrs by microdilution method
SMILES,zone of inhibition at 30 µg/mL (Escherichia coli [1]) [mm],zone of inhibition at 30 µg/mL (Xanthomonas oryzae [2]) [mm],zone of inhibition at 30 µg/mL (Klebsiella pneumoniae [3]) [mm],zone of inhibition at 30 µg/mL (Staphylococcus aureus [4]) [mm],MIC (Escherichia coli [5]) [µg/mL],MIC (Xanthomonas oryzae [6]) [µg/mL],MIC (Klebsiella pneumoniae [7]) [µg/mL],MIC (Staphylococcus aureus [8]) [µg/mL],zone of inhibition at 30 µg/mL (Aspergillus niger [9]) [mm],zone of inhibition at 30 µg/mL (Aspergillus flavus [10]) [mm],zone of inhibition at 30 µg/mL (Fusarium oxysporum [11]) [mm],MIC (Aspergillus niger [12]) [µg/mL],MIC (Aspergillus flavus [13]) [µg/mL],MIC (Fusarium oxysporum [14]) [µg/mL]
CC(C)[C@H](NC(=O)CNC(=S)Nc1ccc(Cl)cc1)C(=O)NCC(=O)N[C@H](C(=O)N1CCC[C@H]1C(=O)N1CCC(c2noc3cc(F)ccc23)CC1)C(C)C ({Thiocarbamoyl(N-4-ClPh)}-GVGVP-X1),31,32,30,28,8.75,8,6.5,8,34,30,31,6,6.75,8
O=C(CNC(=S)Nc1ccc(Cl)cc1)N[C@@H](Cc1ccccc1)C(=O)NCC(=O)N[C@@H](Cc1ccccc1)C(=O)N1CCC[C@H]1C(=O)N1CCC(c2noc3cc(F)ccc23)CC1 ({Thiocarbamoyl(N-4-ClPh)}-GFGFP-X1),35,36,34,32,6,6.25,4.5,5.75,39,32,36,4.5,6,5.75
O=C(CNC(=O)Nc1ccccc1F)N[C@@H](Cc1ccccc1)C(=O)NCC(=O)N[C@@H](Cc1ccccc1)C(=O)N1CCC[C@H]1C(=O)N1CCC(c2noc3cc(F)ccc23)CC1 ({NH(2-F-phenyl)-CO}-GFGFP-X1),39,40,36,34,5,5,3.25,4.25,40,35,39,3.25,4.75,4.25
O=C(CNC(=S)Nc1ccccc1F)NCC(=O)N[C@@H](Cc1ccccc1)C(=O)N1CCC[C@H]1C(=O)N1CCC(c2noc3cc(F)ccc23)CC1 ({Thiocarbamoyl(N-2-FPh)}-GGFP-X1),32,30,28,26,11.5,8.5,8.25,10.2,35,30,32,8.5,12.2,13.2
O=C(CNC(=O)Nc1ccc(Cl)cc1)N[C@@H](Cc1ccccc1)C(=O)NCC(=O)N[C@@H](Cc1ccccc1)C(=O)N1CCC[C@H]1C(=O)N1CCC(c2noc3cc(F)ccc23)CC1 ({NH(4-Cl-phenyl)-CO}-GFGFP-X1),34,35,33,31,6.25,6.5,4.75,6,38,31,35,4.75,6.25,6
CC1(C)S[C@@H]2[C@H](NC(=O)[C@H](N)c3ccc(O)cc3)C(=O)N2[C@H]1C(=O)O [AMOXICILLIN],12,9,8,8,24,19,20,23,,,,,,
"CC(C)[C@H](NC(=O)CNC(=S)Nc1ccc(Cl)cc1)C(=O)NCC(=O)N[C@H](C(=O)N1CCC[C@H]1C(=O)N1CCN(c2cccc(Cl)c2Cl)CC1)C(C)C ({Thiocarbamoyl(N-4-ClPh)}-GVGVP-{Piperazinyl(4-(2,3-Cl2Ph))})",29,31,24,26,9.5,8.75,7,9,32,24,29,6.75,7.75,8.75
"CC[C@H](C)[C@H](NC(=O)CNC(=O)CNC(=O)Nc1ccccc1F)C(=O)N1CCC[C@H]1C(=O)N1CCN(c2cccc(Cl)c2Cl)CC1 ({NH(2-F-phenyl)-CO}-GGIP-{Piperazinyl(4-(2,3-Cl2Ph))})",29,26,23,24,13,10,10,12,32,28,30,11,14,15
"CC(C)[C@H](NC(=O)CNC(=O)Nc1ccccc1F)C(=O)NCC(=O)N[C@H](C(=O)N1CCC[C@H]1C(=O)N1CCN(c2cccc(Cl)c2Cl)CC1)C(C)C ({NH(2-F-phenyl)-CO}-GVGVP-{Piperazinyl(4-(2,3-Cl2Ph))})",33,34,32,29,8.25,7.25,6,7.25,35,31,32,5.5,6.25,7.5
"O=C(CNC(=O)Nc1ccccc1F)N[C@@H](Cc1ccccc1)C(=O)NCC(=O)N[C@@H](Cc1ccccc1)C(=O)N1CCC[C@H]1C(=O)N1CCN(c2cccc(Cl)c2Cl)CC1 ({NH(2-F-phenyl)-CO}-GFGFP-{Piperazinyl(4-(2,3-Cl2Ph))})",37,38,35,33,5.5,5.75,4,5,39,34,34,4,5.25,5
COC(=O)Nc1nc2ccccc2[nH]1 [CARBENDAZIM],,,,,,,,,12,9,10,22,26,25
